ChEMBL document CHEMBL1671644, “Inhibition of human immunodeficiency virus type 1 infection by the candidate microbicide dapivirine, a nonnucleoside reverse transcriptase inhibitor” (Antimicrob Agents Chemother, 2009)

How the values were obtained:
[1] = Selectivity index, ratio of CC50 for human monocyte derived macrophages to IC50 for HIV-1 Bal; type: functional
Outline: (§1)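 Selectivity index is CC50/IC50, using values determined in the same time period. CC50 was measured by MTT for TZM-bl and PM-1 cells and by trypan blue exclusion after 14 days for macrophages. Both were fitted by nonlinear regression.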

[2] = test system: Human immunodeficiency virus 1; experiment: Antiviral activity against HIV-1 Bal infected in 24 hrs 100 to 1000 nM compound pretreated human ectocervical explant tissue assessed as prolonged inhibition of viral infection post compound removal measured after 4 days post compound removal; type: functional
Outline: (§2)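 Ectocervical explants were exposed to drug (0.01–10 µM) for 2 or 24 h at 37°C and washed. They received HIV-1BaL (2 h) on day 0, 2, 4 or 6 after drug removal, with no drug present. Read-outs at 10 days post-exposure: explant p24 ELISA, tissue proviral DNA by qPCR, and p24 in migratory cell–PM-1 cocultures. Three donors (2 h) or two donors (24 h), triplicate.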

[3] = Cytotoxicity against human TZM-bl cells after 24 hrs by MTT assay; type: cell-based
Outline: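 Uninfected PM-1 or TZM-bl cells were exposed to drug and viability measured by MTT dye reduction as a percentage of untreated controls. CC50 was derived by nonlinear regression.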

[4] = test system: Human immunodeficiency virus 1; experiment: Antiviral activity against HIV-1 subtype B V022810 harboring NNRTI A98S andK101R mutant infected in human MT4 cells assessed as inhibition of viral replication relative to HIV-1 3B; type: functional
Outline: (§3)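 MT-4 cells (3 x 10^4/well) infected with site-directed mutants or recombinant clinical isolates (200 TCID50/well) with drug, cultured 3 to 5 days. Viability read by MTT colorimetric antivirogram assay. IC50 by nonlinear regression; fold change = IC50 for the test isolate / IC50 for wild-type HIV-1 IIIB tested in parallel (mean or median).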

[5] = test system: Human immunodeficiency virus 1; experiment: Antiviral activity against HIV-1 subtype CRF02_AG V022808 infected in human MT4 cells assessed as inhibition of viral replication relative to HIV-1 3B; type: functional; outline: as §3
[6] = test system: Human immunodeficiency virus 1; experiment: Antiviral activity against HIV-1 subtype D V022819 infected in human MT4 cells assessed as inhibition of viral replication relative to HIV-1 3B; type: functional; outline: as §3
[7] = test system: Human immunodeficiency virus 1; experiment: Antiviral activity against HIV-1 SF162 infected in hu-SCID mouse assessed as protection from viral infection at 225 uM; type: functional; settings: Human immunodeficiency virus 1, SF162 ISOLATE
[8] = test system: Human immunodeficiency virus 1; experiment: Antiviral activity against HIV-1 subtype CRF01_AE V029525 infected in human MT4 cells assessed as inhibition of viral replication relative to HIV-1 3B; type: functional
Outline: (§4)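 Recombinant clinical HIV-1 isolates (200 TCID50/well) were tested in MT-4 cells (3 x 10^4/well) over 3–5 days, with an MTT viability read-out. IC50 was fitted by nonlinear regression. Fold change is the isolate IC50 divided by the HIV-1IIIB IC50, tested in parallel.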

[9] = test system: Human immunodeficiency virus 1; experiment: Antiviral activity against HIV-1 SM026 harboring NNTRI 103N and 181C mutant infected in human MT4 cells assessed as inhibition of viral replication relative to HIV-1 3B; type: functional; outline: as §3
[10] = test system: Human immunodeficiency virus 1; experiment: Antiviral activity against HIV-1 subtype CRF01_AE V029521 infected in human MT4 cells assessed as inhibition of viral replication relative to HIV-1 3B; type: functional; outline: as §4
[11] = test system: Human immunodeficiency virus 1; experiment: Antiviral activity against HIV-1 SM052 harboring NNTRI 101E and 103N mutant infected in human MT4 cells assessed as inhibition of viral replication relative to HIV-1 3B; type: functional; outline: as §3
[12] = test system: Human immunodeficiency virus 1; experiment: Antiviral activity against HIV-1 subtype F V029522 infected in human MT4 cells assessed as inhibition of viral replication relative to HIV-1 3B; type: functional; outline: as §3
[13] = Selectivity index, ratio of CC50 for human TZM-bl cells to IC50 for HIV-1 Bal; type: functional; outline: as §1
[14] = test system: Human immunodeficiency virus 1; experiment: Antiviral activity against HIV-1 subtype B V022812 harboring NNRTI V179I mutant infected in human MT4 cells assessed as inhibition of viral replication relative to HIV-1 3B; type: functional; outline: as §3
[15] = test system: Human immunodeficiency virus 1; experiment: Antiviral activity against HIV-1 Bal infected in human PM1 cells assessed as inhibition of transmission of virus to premissive T cells; type: functional, organism-based; settings: Human immunodeficiency virus 1, Bal
Outline: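 Explants were pretreated with drug for 1 h, then exposed to HIV-1BaL for 2 h with drug present and washed. Cells that migrated out overnight were washed and cocultured with PM-1 cells (4 x 10^4/well) for about 10 days. Transfer was read as p24 by ELISA in coculture supernatant (detection limit 300 pg/ml). Two donors, triplicate.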

[16] = test system: Human immunodeficiency virus 1; experiment: Antiviral activity against HIV-1 Bal infected in 2 hrs 10000 nM compound pretreated human ectocervical explant tissue assessed as prolonged inhibition of viral infection post compound removal measured after 6 days post compound removal; type: functional; outline: as §2
[17] = test system: Human immunodeficiency virus 1; experiment: Antiviral activity against HIV-1 SM051 harboring NNTRI 100I and 103N mutant infected in human MT4 cells assessed as inhibition of viral replication relative to HIV-1 3B; type: functional; outline: as §3
[18] = test system: Human immunodeficiency virus 1; experiment: Antiviral activity against HIV-1 subtype D V022832 infected in human MT4 cells assessed as inhibition of viral replication relative to HIV-1 3B; type: functional; outline: as §3
[19] = test system: Human immunodeficiency virus 1; experiment: Antiviral activity against HIV-1 subtype CRF02_AG V022826 infected in human MT4 cells assessed as inhibition of viral replication relative to HIV-1 3B; type: functional; outline: as §3
[20] = test system: Human immunodeficiency virus 1; experiment: Antiviral activity against HIV-1 subtype CRF05_DF V022823 infected in human MT4 cells assessed as inhibition of viral replication relative to HIV-1 3B; type: functional; outline: as §3
[21] = test system: Human immunodeficiency virus 1; experiment: Antiviral activity against HIV-1 3B infected in human TZM-bl cells after 24 hrs by luciferase reporter assay; settings: Human immunodeficiency virus 1, 3B
[22] = test system: Human immunodeficiency virus 1; experiment: Antiviral activity against HIV-1 SM058 harboring NNTRI 227L and 106A mutant infected in human MT4 cells assessed as inhibition of viral replication relative to HIV-1 3B; type: functional; outline: as §3
[23] = test system: Human immunodeficiency virus 1; experiment: Antiviral activity against HIV-1 Bal infected in human monocyte derived macrophages after 14 days by p24 assay; settings: Human immunodeficiency virus 1, Bal, 336 h
[24] = test system: Human immunodeficiency virus 1; experiment: Antiviral activity against HIV-1 subtype B V022811 infected in human MT4 cells assessed as inhibition of viral replication relative to HIV-1 3B; type: functional; outline: as §4
[25] = test system: Human immunodeficiency virus 1; experiment: Antiviral activity against HIV-1 subtype C V022816 infected in human MT4 cells assessed as inhibition of viral replication relative to HIV-1 3B; type: functional; outline: as §4
[26] = test system: Human immunodeficiency virus 1; experiment: Antiviral activity against HIV-1 Bal infected in human TZM-bl cells after 24 hrs by luciferase reporter gene assay in presence of 12.5% whole semen; type: functional, organism-based; settings: Human immunodeficiency virus 1, Bal
Outline: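 HIV-1 BaL (200 TCID50/ml) pretreated with whole semen (12.5% final), then added to overnight-cultured TZM-bl cells (5 x 10^4/well) pretreated 1 h with drug. After 24 h, cells lysed and luciferase read. IC50 versus drug-free control by nonlinear regression; effect of semen tested by ANOVA with Bonferroni and t tests.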

## Cc1cc(C)c(Nc2ccnc(Nc3ccc(C#N)cc3)n2)c(C)c1 [DAPIVIRINE]
[1]
  Selectivity Index: 8333
[2]
  inhibition (INH): 90%
[3]
  CC50 at 24 h: 20400 nM
[4]
  Ratio IC50: 1.6
[5]
  Ratio IC50: 1
[6]
  Ratio IC50: 1.5
[7]
  inhibition in vivo at 225 µM: 85.7%
[8]
  Ratio IC50: 2.6
[9]
  Ratio IC50: 63
[10]
  Ratio IC50: 3.5
[11]
  Ratio IC50: 17
[12]
  Ratio IC50: 1.5
[13]
  Selectivity Index: 9273
[14]
  Ratio IC50: 2
[15]
  IC50: 0.1 nM
[16]
  inhibition (INH): 80%
[17]
  Ratio IC50: 2389
[18]
  Ratio IC50: 0.7
[19]
  Ratio IC50: 1
[20]
  Ratio IC50: 0.7
[21]
  IC50: 1 nM
[22]
  Ratio IC50: 8
[23]
  IC50: 2.4 nM
[24]
  Ratio IC50: 3.1
[25]
  Ratio IC50: 1.8
[26]
  IC50: 1.75 nM
  IC90: 16.7 nM
